Data as given in ChEMBL document CHEMBL5724801, “EUbOPEN Chemogenomics Library - Multiplex” (2024).
Where “and” joins values, the source holds several entries; their conditions need not be identical. Equal entries are not always repeated.

These compounds were tested on Fibroblast (assay: Multiplex assay against human fibroblast). Details: 12 h, 1 µM, compound concentration 1 uM.
Assay type: toxicity, cell-based
In short: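 Live cells carried four stains from seeding: Hoechst33342, BioTracker Green Microtubule Cytoskeleton Dye, MitoTracker Red and Annexin V Alexa Fluor 680. They were imaged on a CQ1 microscope at 37°C and 5% CO2 after compound addition. Using CellPathfinder machine-learning gating, cells were split into Hoechst high-intensity objects or normal cells, normal cells into healthy, pyknosed or fragmented nuclei, and pyknosed cells into mitotic or apoptotic; tubulin, mitochondrial-mass and membrane-permeability phenotypes are per cents of healthy-nucleus cells.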

Row | Compound | Population Apoptotic (%) | Population Healthy Nuclei (%) | Population Hoechst High Intensity Objects (%) | Population Membrane Permeable-Phenotype (%) | Population Mitochondria Different-Phenotype (%) | Population Mitotic Cells (%) | Population Normal (%) | Population Pyknosed Nuclei (%) | Population Tubulin-Different-Phenotype (%) | Total Cell Count
1 | Br.CS(=O)(=O)Nc1c(O)ccc2c1CCCC2C1=NCCN1 (centres undefined) | 17% and 31% | 76% and 47% | 1% and 8% | 0% and 7% | 5% and 8% | 82% and 68% | 98% and 91% | 14% and 19% | 20% and 38% | 167 and 192
2 | Cc1sc2c(c1C)C(c1ccc(Cl)cc1)=N[C@H](CC(=O)OC(C)(C)C)c1nnc(C)n1-2 | 43% and 33% | 62% and 51% | 2% and 5% | 0% and 15% | 5% and 10% | 56% and 66% | 97% and 94% | 22% | 30% and 46% | 180 and 159
3 | CN(C)c1ccnc2sc3c(=O)n(N4CCCCCC4)cnc3c12 | 42% and 30% | 64% and 51% | 3% and 6% | 1% and 10% | 3% | 57% and 70% | 96% and 93% | 18% and 19% | 29% and 44% | 144 and 162
4 | CCCOc1ccc2[nH]cc(C3=CCNCC3)c2n1.Cl | 42% and 48% | 71% and 52% | 2% and 0% | 0% and 8% | 6% and 2% | 57% and 51% | 97% and 99% | 15% and 21% | 27% and 47% | 143 and 137

Same assay, conditions: 12 h, 1 µM, compound concentration 1 uM

Row | Compound | Population Fragmented Nuclei (%)
5 | Cc1sc2c(c1C)C(c1ccc(Cl)cc1)=N[C@H](CC(=O)OC(C)(C)C)c1nnc(C)n1-2 | 15% and 26%
6 | CN(C)c1ccnc2sc3c(=O)n(N4CCCCCC4)cnc3c12 | 17% and 28%
7 | CCCOc1ccc2[nH]cc(C3=CCNCC3)c2n1.Cl | 13% and 25%

Same assay, conditions: 12 h, 10 µM, compound concentration 10 uM

Row | Compound | Population Apoptotic (%) | Population Fragmented Nuclei (%) | Population Healthy Nuclei (%) | Population Hoechst High Intensity Objects (%) | Population Mitochondria Different-Phenotype (%) | Population Mitotic Cells (%) | Population Normal (%) | Population Pyknosed Nuclei (%) | Population Tubulin-Different-Phenotype (%) | Total Cell Count
8 | Br.CS(=O)(=O)Nc1c(O)ccc2c1CCCC2C1=NCCN1 (centres undefined) | 38% and 33% | 20% and 38% | 47% and 45% | 6% and 0% | 7% and 5% | 61% and 66% | 93% and 99% | 31% and 16% | 21% and 43% | 148 and 129
9 | Cc1sc2c(c1C)C(c1ccc(Cl)cc1)=N[C@H](CC(=O)OC(C)(C)C)c1nnc(C)n1-2 | 43% and 51% | 19% and 30% | 55% and 39% | 7% and 5% | 15% and 20% | 56% and 48% | 92% and 94% | 25% and 29% | 90% and 95% | 128 and 169
10 | CN(C)c1ccnc2sc3c(=O)n(N4CCCCCC4)cnc3c12 | 44% and 49% | 14% and 31% | 58% and 30% | 5% and 7% | 14% | 55% and 50% | 94% and 92% | 27% and 38% | 75% | 141 and 145
11 | CCCOc1ccc2[nH]cc(C3=CCNCC3)c2n1.Cl | 70% and 40% | 16% and 31% | 70% and 48% | 4% and 2% | 12% and 10% | 29% and 60% | 95% and 97% | 13% and 20% | 41% and 59% | 133 and 125

Same assay, conditions: 12 h, 10 µM, compound concentration 10 uM

Row | Compound | Population Membrane Permeable-Phenotype (%)
12 | Cc1sc2c(c1C)C(c1ccc(Cl)cc1)=N[C@H](CC(=O)OC(C)(C)C)c1nnc(C)n1-2 | 0% and 4%
13 | CCCOc1ccc2[nH]cc(C3=CCNCC3)c2n1.Cl | 0% and 1%

Same assay, conditions: 24 h, 1 µM, compound concentration 1 uM

Row | Compound | Population Apoptotic (%) | Population Fragmented Nuclei (%) | Population Healthy Nuclei (%) | Population Hoechst High Intensity Objects (%) | Population Membrane Permeable-Phenotype (%) | Population Mitochondria Different-Phenotype (%) | Population Mitotic Cells (%) | Population Normal (%) | Population Pyknosed Nuclei (%) | Population Tubulin-Different-Phenotype (%)
14 | Br.CS(=O)(=O)Nc1c(O)ccc2c1CCCC2C1=NCCN1 (centres undefined) | 56% and 33% | 12% and 25% | 77% and 60% | 1% and 7% | 0% and 2% | 3% and 7% | 43% and 66% | 98% and 92% | 10% and 14% | 16% and 41%
15 | Cc1sc2c(c1C)C(c1ccc(Cl)cc1)=N[C@H](CC(=O)OC(C)(C)C)c1nnc(C)n1-2 | 82% and 46% | 17% and 29% | 60% and 50% | 2% and 6% | 0% and 11% | 2% and 5% |  | 97% and 93% | 21% and 20% | 29% and 51%
16 | CN(C)c1ccnc2sc3c(=O)n(N4CCCCCC4)cnc3c12 | 48% and 50% | 11% and 24% | 67% and 55% | 3% and 2% | 0% and 10% | 3% and 2% | 51% and 50% | 96% and 97% | 21% and 19% | 27% and 49%
17 | CCCOc1ccc2[nH]cc(C3=CCNCC3)c2n1.Cl | 57% and 38% | 14% and 28% | 76% and 52% | 2% and 0% | 0% and 5% | 6% and 5% | 42% and 61% | 97% and 100% | 9% and 18% | 20% and 40%

Same assay, conditions: 24 h, 1 µM, compound concentration 1 uM

Row | Compound | Total Cell Count
18 | Br.CS(=O)(=O)Nc1c(O)ccc2c1CCCC2C1=NCCN1 (centres undefined) | 159 and 180
19 | Cc1sc2c(c1C)C(c1ccc(Cl)cc1)=N[C@H](CC(=O)OC(C)(C)C)c1nnc(C)n1-2 | 186 and 149
20 | CN(C)c1ccnc2sc3c(=O)n(N4CCCCCC4)cnc3c12 | 143 and 146
21 | CCCOc1ccc2[nH]cc(C3=CCNCC3)c2n1.Cl | 155 and 140

Same assay, conditions: 24 h, 10 µM, compound concentration 10 uM

Row | Compound | Population Apoptotic (%) | Population Fragmented Nuclei (%) | Population Healthy Nuclei (%) | Population Hoechst High Intensity Objects (%) | Population Membrane Permeable-Phenotype (%) | Population Mitochondria Different-Phenotype (%) | Population Mitotic Cells (%) | Population Normal (%) | Population Pyknosed Nuclei (%) | Population Tubulin-Different-Phenotype (%)
22 | Br.CS(=O)(=O)Nc1c(O)ccc2c1CCCC2C1=NCCN1 (centres undefined) | 48% and 41% | 16% and 41% | 60% and 44% | 3% and 0% | 0% and 10% | 2% and 10% | 51% and 58% | 96% and 99% | 23% and 13% | 24% and 41%
23 | Cc1sc2c(c1C)C(c1ccc(Cl)cc1)=N[C@H](CC(=O)OC(C)(C)C)c1nnc(C)n1-2 | 75% and 51% | 16% and 26% | 69% and 45% | 8% and 4% | 2% and 4% | 19% and 26% | 25% and 48% | 91% and 95% | 14% and 27% | 76% and 87%
24 | CN(C)c1ccnc2sc3c(=O)n(N4CCCCCC4)cnc3c12 | 57% and 30% | 13% and 35% | 58% and 41% | 5% and 8% | 0% and 22% | 18% and 24% | 42% and 69% | 94% and 91% | 28% and 22% | 63% and 85%
25 | CCCOc1ccc2[nH]cc(C3=CCNCC3)c2n1.Cl | 61% and 50% | 23% and 20% | 64% and 68% | 1% and 2% | 0% and 4% | 12% and 8% | 38% and 50% | 98% and 97% | 11% | 36% and 61%

Same assay, conditions: 24 h, 10 µM, compound concentration 10 uM

Row | Compound | Total Cell Count
26 | Br.CS(=O)(=O)Nc1c(O)ccc2c1CCCC2C1=NCCN1 (centres undefined) | 148 and 130
27 | Cc1sc2c(c1C)C(c1ccc(Cl)cc1)=N[C@H](CC(=O)OC(C)(C)C)c1nnc(C)n1-2 | 123 and 165
28 | CN(C)c1ccnc2sc3c(=O)n(N4CCCCCC4)cnc3c12 | 130 and 128
29 | CCCOc1ccc2[nH]cc(C3=CCNCC3)c2n1.Cl | 159 and 107

Same assay, conditions: 48 h, 1 µM, compound concentration 1 uM

Row | Compound | Population Apoptotic (%) | Population Fragmented Nuclei (%) | Population Healthy Nuclei (%) | Population Hoechst High Intensity Objects (%) | Population Membrane Permeable-Phenotype (%) | Population Mitochondria Different-Phenotype (%) | Population Mitotic Cells (%) | Population Normal (%) | Population Pyknosed Nuclei (%) | Population Tubulin-Different-Phenotype (%)
30 | Br.CS(=O)(=O)Nc1c(O)ccc2c1CCCC2C1=NCCN1 (centres undefined) | 57% and 38% | 14% and 26% | 76% and 61% | 4% and 5% | 4% and 0% | 3% and 9% | 42% and 61% | 95% and 94% | 8% and 12% | 24% and 41%
31 | Cc1sc2c(c1C)C(c1ccc(Cl)cc1)=N[C@H](CC(=O)OC(C)(C)C)c1nnc(C)n1-2 | 63% and 53% | 19% and 29% | 66% and 49% | 5% | 0% and 12% | 2% and 10% | 36% and 46% | 94% and 95% | 13% and 21% | 28% and 69%
32 | CN(C)c1ccnc2sc3c(=O)n(N4CCCCCC4)cnc3c12 | 64% and 36% | 19% and 36% | 70% and 49% | 2% and 3% | 0% and 6% | 0% and 2% | 35% and 63% | 97% and 96% | 10% and 14% | 30% and 41%
33 | CCCOc1ccc2[nH]cc(C3=CCNCC3)c2n1.Cl | 69% and 64% | 17% and 36% | 74% and 53% | 2% and 4% | 0% and 5% | 5% and 2% | 30% and 35% | 97% and 95% | 8% and 9% | 23% and 40%

Same assay, conditions: 48 h, 1 µM, compound concentration 1 uM

Row | Compound | Total Cell Count
34 | Br.CS(=O)(=O)Nc1c(O)ccc2c1CCCC2C1=NCCN1 (centres undefined) | 167 and 177
35 | Cc1sc2c(c1C)C(c1ccc(Cl)cc1)=N[C@H](CC(=O)OC(C)(C)C)c1nnc(C)n1-2 | 170 and 140
36 | CN(C)c1ccnc2sc3c(=O)n(N4CCCCCC4)cnc3c12 | 143 and 157
37 | CCCOc1ccc2[nH]cc(C3=CCNCC3)c2n1.Cl | 162 and 147

Same assay, conditions: 48 h, 10 µM, compound concentration 10 uM

Row | Compound | Population Apoptotic (%) | Population Fragmented Nuclei (%) | Population Healthy Nuclei (%) | Population Hoechst High Intensity Objects (%) | Population Membrane Permeable-Phenotype (%) | Population Mitochondria Different-Phenotype (%) | Population Mitotic Cells (%) | Population Normal (%) | Population Pyknosed Nuclei (%) | Population Tubulin-Different-Phenotype (%)
38 | Br.CS(=O)(=O)Nc1c(O)ccc2c1CCCC2C1=NCCN1 (centres undefined) | 61% and 33% | 22% and 48% | 61% and 44% | 6% and 1% | 1% and 3% | 2% and 9% | 38% and 66% | 93% and 98% | 15% and 7% | 21% and 45%
39 | Cc1sc2c(c1C)C(c1ccc(Cl)cc1)=N[C@H](CC(=O)OC(C)(C)C)c1nnc(C)n1-2 | 50% and 63% | 21% and 35% | 66% and 51% | 1% | 1% and 4% | 13% and 9% | 50% and 36% | 98% | 12% and 13% | 70% and 88%
40 | CN(C)c1ccnc2sc3c(=O)n(N4CCCCCC4)cnc3c12 | 73% and 50% | 22% and 47% | 47% and 42% | 8% and 6% | 0% and 19% | 25% and 13% | 26% and 50% | 91% and 93% |  | 76% and 86%
41 | CCCOc1ccc2[nH]cc(C3=CCNCC3)c2n1.Cl | 73% and 60% | 21% and 32% | 65% and 62% | 2% and 5% | 0% and 4% | 9% and 13% | 26% and 40% | 97% and 94% | 13% and 4% | 45% and 44%

Same assay, conditions: 48 h, 10 µM, compound concentration 10 uM

Row | Compound | Total Cell Count
42 | Br.CS(=O)(=O)Nc1c(O)ccc2c1CCCC2C1=NCCN1 (centres undefined) | 145 and 127
43 | Cc1sc2c(c1C)C(c1ccc(Cl)cc1)=N[C@H](CC(=O)OC(C)(C)C)c1nnc(C)n1-2 | 134 and 170
44 | CN(C)c1ccnc2sc3c(=O)n(N4CCCCCC4)cnc3c12 | 138 and 131
45 | CCCOc1ccc2[nH]cc(C3=CCNCC3)c2n1.Cl | 150 and 116
